Laboratory results reported in ChEMBL document CHEMBL4477243, “Discovery and SAR of a novel series of potent, CNS penetrant M4 PAMs based on a non-enolizable ketone core: Challenges in disposition” (Bioorg Med Chem Lett, 2016).

Columns and labels:
[1] = target: T1, Muscarinic acetylcholine receptor M4 (Rattus norvegicus, UniProt P08485); assay: Positive allosteric modulation activity at rat M4 receptor expressed in CHO cells co-expressing Gqi5 protein assessed as potentiation of EC20 acetyl choline-induced response by calcium mobilization assay; assay type: functional, cell-based; details: read-out: EC50
T1 sequence (P08485 whole entry): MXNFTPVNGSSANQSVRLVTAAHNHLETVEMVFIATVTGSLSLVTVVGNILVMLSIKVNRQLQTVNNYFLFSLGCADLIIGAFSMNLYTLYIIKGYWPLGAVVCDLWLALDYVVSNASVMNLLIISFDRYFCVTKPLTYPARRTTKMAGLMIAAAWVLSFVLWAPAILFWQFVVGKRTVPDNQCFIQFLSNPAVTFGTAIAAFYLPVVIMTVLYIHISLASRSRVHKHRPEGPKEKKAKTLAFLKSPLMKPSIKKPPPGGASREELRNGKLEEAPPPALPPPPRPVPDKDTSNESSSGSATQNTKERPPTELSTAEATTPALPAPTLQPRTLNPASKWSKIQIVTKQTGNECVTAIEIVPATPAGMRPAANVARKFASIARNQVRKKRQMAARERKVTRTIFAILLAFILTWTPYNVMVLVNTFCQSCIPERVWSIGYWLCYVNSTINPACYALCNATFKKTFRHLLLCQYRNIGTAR
How it was run: (§1)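 Calcium mobilization in CHO cells stably co-expressing human or rat M4 with the chimeric Gqi5 protein. Test compound given with a fixed EC20 concentration of acetylcholine. Potency reported as EC50; efficacy as % of the acetylcholine maximum. Means of three independent experiments, each in triplicate.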

[2] = target: T2, Muscarinic acetylcholine receptor M4 (Homo sapiens, UniProt P08173); assay: Positive allosteric modulation activity at human M4 receptor expressed in CHO cells co-expressing Gqi5 protein assessed as potentiation of EC20 acetyl choline-induced response by calcium mobilization assay; assay type: functional, cell-based; details: read-out: EC50; how it was run: as §1
T2 sequence (P08173 whole entry): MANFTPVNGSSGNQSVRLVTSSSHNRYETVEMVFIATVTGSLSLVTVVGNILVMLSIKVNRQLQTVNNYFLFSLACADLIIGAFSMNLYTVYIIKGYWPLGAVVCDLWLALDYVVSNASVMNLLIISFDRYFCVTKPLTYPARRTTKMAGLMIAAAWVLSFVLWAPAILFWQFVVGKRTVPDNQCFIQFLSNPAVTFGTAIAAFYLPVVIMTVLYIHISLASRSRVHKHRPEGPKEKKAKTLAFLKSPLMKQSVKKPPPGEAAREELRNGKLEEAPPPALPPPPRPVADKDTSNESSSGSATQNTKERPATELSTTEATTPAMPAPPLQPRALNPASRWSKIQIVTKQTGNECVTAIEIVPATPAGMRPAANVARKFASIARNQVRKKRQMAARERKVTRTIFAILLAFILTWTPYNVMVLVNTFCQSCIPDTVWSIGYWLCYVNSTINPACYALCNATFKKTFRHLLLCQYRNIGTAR

[3] = target: T3, Muscarinic acetylcholine receptor M4 (Homo sapiens) (UniProt P08173); assay: Positive allosteric modulation activity at human M4 receptor expressed in CHO cells co-expressing Gqi5 protein assessed as potentiation of EC20 acetyl choline-induced response by calcium mobilization assay relative to acetylcholine; assay type: functional, cell-based; how it was run: as §1
T3 sequence (whole entry): T2 sequence (P08173 whole entry)

[4] = Ratio of drug level in Sprague-Dawley rat brain to plasma at 0.2 to 0.25 mg/kg, iv administered as cassette dose measured 0.25 hrs post dose; assay type: ADME, organism-based; details: brain and plasma
How it was run: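 Male Sprague-Dawley rats (n=1) received an IV cassette dose of 0.20-0.25 mg/kg. Brain and plasma sampled 0.25 hr post-administration. Total brain:plasma partition coefficient (Kp) measured; unbound coefficient (Kp,uu) calculated.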

[5] = target: T4, Muscarinic acetylcholine receptor M4 (Rattus norvegicus) (UniProt P08485); assay: Positive allosteric modulation activity at rat M4 receptor expressed in CHO cells co-expressing Gqi5 protein assessed as potentiation of EC20 acetyl choline-induced response by calcium mobilization assay relative to acetylcholine; assay type: functional, cell-based; how it was run: as §1
T4 sequence (whole entry): T1 sequence (P08485 whole entry)

Cytochrome P450 = assay: Inhibition of Cytochrome P450 (unknown origin); assay type: ADME, protein assay; details: human
[6] = Fraction unbound in rat plasma; assay type: ADME, cell-free
How it was run: (§2)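 Plasma protein binding, reported as fraction unbound in rat and human plasma. Single experiment (n=1) run in triplicate.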

Cytochrome P450 1A2 = target: T5, Cytochrome P450 1A2 (Homo sapiens, UniProt P05177); assay: Inhibition of CYP1A2 (unknown origin); assay type: ADME
T5 sequence (P05177 whole entry): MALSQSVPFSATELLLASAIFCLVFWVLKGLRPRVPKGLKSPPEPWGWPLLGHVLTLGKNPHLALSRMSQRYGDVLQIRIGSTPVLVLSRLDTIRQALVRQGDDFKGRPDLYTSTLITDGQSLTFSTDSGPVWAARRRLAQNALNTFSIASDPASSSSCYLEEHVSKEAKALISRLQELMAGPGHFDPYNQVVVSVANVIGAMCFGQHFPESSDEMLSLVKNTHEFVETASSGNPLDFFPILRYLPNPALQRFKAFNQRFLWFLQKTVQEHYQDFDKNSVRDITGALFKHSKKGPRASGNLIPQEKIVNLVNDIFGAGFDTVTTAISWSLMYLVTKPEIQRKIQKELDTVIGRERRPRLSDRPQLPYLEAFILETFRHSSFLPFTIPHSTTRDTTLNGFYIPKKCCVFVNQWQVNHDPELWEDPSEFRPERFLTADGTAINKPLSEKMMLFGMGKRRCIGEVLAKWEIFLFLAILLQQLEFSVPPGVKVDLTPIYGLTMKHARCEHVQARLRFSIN

[7] = Fraction unbound in human plasma; assay type: ADME, cell-free; how it was run: as §2

Row | Compound | EC50 [1] [nM] | EC50 [2] [nM] | %max [3] [%] | Kp at 0.25 h [4] | %max [5] [%] | inhibition (INH) (Cytochrome P450) | fraction unbound [6] | inhibition (INH) (Cytochrome P450 1A2) | fraction unbound [7]
1 | COc1ccc(C(O)c2sc3nnc(C)c(C)c3c2N)cc1 (configuration not stated) | > 10000 | > 10000 |  |  |  |  |  |  | 
2 | Cc1cc(C)c2c(N)c(C(O)c3ccc(F)cc3F)sc2n1 (configuration not stated) | > 10000 | > 10000 |  |  |  |  |  |  | 
3 | Cc1nnc2sc(C(O)c3ccccc3)c(N)c2c1C (configuration not stated) | > 10000 | > 10000 |  |  |  |  |  |  | 
4 | COc1ccc(C(O)c2sc3nc(C)cc(C)c3c2N)cc1 (configuration not stated) | > 10000 | > 10000 |  |  |  |  |  |  | 
5 | Cc1cc(C)c2c(N)c(C(=O)CCc3ccncc3)sc2n1 | 540 | 479 | 59.1 | 11 | 67.9 |  |  |  | 
6 | Cc1nnc2sc(C(=O)c3cccnc3)c(N)c2c1C | 417 | 105 | 74 | 0.83 to 6.95 | 95 | Not Active | 0.005 to 0.18 | Active | 0.005 to 0.18
7 | Cc1cc(C)c2c(N)c(C(=O)c3ccccc3)sc2n1 | 1500 | 891 | 47 | 0.83 to 6.95 | 46 | Not Active | 0.005 to 0.18 | Active | 0.005 to 0.18
8 | Nc1c(C(O)c2ccncc2)sc2nc(O)c3c(c12)CCCC3 (configuration not stated) | > 10000 | > 10000 |  |  |  |  |  |  | 
9 | Cc1nc2sc(C(O)c3cccnc3)c(N)c2c(C)c1Cl (configuration not stated) | > 10000 | > 10000 |  |  |  |  |  |  | 
10 | Cc1nc2sc(C(O)c3ccccc3)c(N)c2c(C)c1Cl (configuration not stated) | > 10000 | > 10000 |  |  |  |  |  |  | 
11 | Cc1cc(C)c2c(N)c(C(O)c3ccc(F)c(Cl)c3)sc2n1 (configuration not stated) | > 10000 | > 10000 |  |  |  |  |  |  | 
12 | Cc1cc(C)c2c(N)c(C(=O)c3ccc(F)c(Cl)c3)sc2n1 | 195 | 240 | 45 | 0.83 to 6.95 | 41 | Not Active | 0.005 to 0.18 | Active | 0.005 to 0.18
13 | Nc1c(C(O)c2ccncc2)sc2nc(OCCN3CCOCC3)c3c(c12)CCC3 (configuration not stated) | > 10000 | > 10000 |  |  |  |  |  |  | 
14 | Cc1nnc2sc(C(O)c3ccncc3)c(N)c2c1C (configuration not stated) | > 10000 | > 10000 |  |  |  |  |  |  | 
15 | Cc1cc(C)c2c(N)c(C(=O)c3ccc(O)cc3)sc2n1 | 380 | 355 | 70 | 0.83 to 6.95 | 73 | Not Active | 0.005 to 0.18 | Active | 0.005 to 0.18
16 | Nc1c(C(O)c2ccncc2)sc2nc(OCc3ccncc3)c3c(c12)CCC3 (configuration not stated) | > 10000 | > 10000 |  |  |  |  |  |  | 
17 | Cc1nnc2sc(C(O)c3ccc(F)cc3F)c(N)c2c1C (configuration not stated) | > 10000 | > 10000 |  |  |  |  |  |  | 
18 | Cc1cc(C)c2c(N)c(C(O)c3ccccc3)sc2n1 (configuration not stated) | > 10000 | > 10000 |  |  |  |  |  |  | 
19 | Cc1nc2sc(C(=O)c3cccnc3)c(N)c2c(C)c1Cl | 417 | 105 | 74 | 0.83 to 6.95 | 95 | Not Active | 0.005 to 0.18 | Active | 0.005 to 0.18
20 | COc1ccc(CCC(=O)c2sc3nnc(C)c(C)c3c2N)cc1F | 254 | 380 | 69.1 | 11 | 77.2 |  |  |  | 
21 | Cc1nnc2sc(C(=O)c3ccncc3)c(N)c2c1C | 3550 | 891 | 76 |  | 68 | Not Active | 0.005 to 0.18 | Active | 0.005 to 0.18
22 | Cc1nnc2sc(C(O)c3cccnc3)c(N)c2c1C (configuration not stated) | > 10000 | > 10000 |  |  |  |  |  |  | 
23 | Nc1c(C(=O)c2ccncc2)sc2nc(OCc3ccncc3)c3c(c12)CCC3 | 1230 | 295 |  | 0.83 to 6.95 |  | Not Active | 0.005 to 0.18 | Active | 0.005 to 0.18
24 | Cc1nc2sc(C(=O)c3ccccc3)c(N)c2c(C)c1Cl | 692 | 372 | 45 |  | 43 | Not Active | 0.005 to 0.18 | Active | 0.005 to 0.18
25 | Cc1nnc2sc(C(=O)c3ccccc3)c(N)c2c1C | 166 | 102 | 76 |  | 67 | Not Active | 0.005 to 0.18 | Active | 0.005 to 0.18
26 | Cc1cc(C)c2c(N)c(C(O)c3ccc(O)cc3)sc2n1 (configuration not stated) | > 10000 | > 10000 |  |  |  |  |  |  | 
27 | Nc1c(C(=O)c2ccncc2)sc2nc(OCCN3CCOCC3)c3c(c12)CCC3 | 417 | 76 |  |  |  | Not Active | 0.005 to 0.18 | Active | 0.005 to 0.18
